Source: ChEMBL document CHEMBL3875206, “Design, synthesis and biological evaluation of 4'-aminochalcone-rivastigmine hybrids as multifunctional agents for the treatment of Alzheimer's disease” (Bioorg Med Chem, 2017)

Tests used:
[1] = Inhibition of Cu2+-mediated aggregation of amyloid beta (1-42) (unknown origin) at 25 uM after 24 hrs by thioflavin T fluorescence-based fluorimetric method relative to control; assay type: functional
How it was run: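 HFIP-pretreated Aβ1-42 (25 µM) was incubated with Cu2+ (25 µM), with or without compound (25 µM final), in 20 mM HEPES/150 mM NaCl pH 6.6 at 37 °C for 24 h. 5 µM ThT in 50 mM glycine-NaOH pH 8.5 was then added. Fluorescence was read at ex 446/em 490 nm. Percent inhibition was taken versus no-inhibitor control after background subtraction, in triplicate.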

[2] = biological target: T1, Amine oxidase [flavin-containing] B (Homo sapiens, UniProt P27338); assay: Inhibition of recombinant human MAO-B expressed in baculovirus infected High 5 insect cells 10 uM using kynuramine as substrate incubated for 30 mins by spectrofluorometric method relative to control; conditions: 0.5 h
T1 sequence (P27338 whole entry): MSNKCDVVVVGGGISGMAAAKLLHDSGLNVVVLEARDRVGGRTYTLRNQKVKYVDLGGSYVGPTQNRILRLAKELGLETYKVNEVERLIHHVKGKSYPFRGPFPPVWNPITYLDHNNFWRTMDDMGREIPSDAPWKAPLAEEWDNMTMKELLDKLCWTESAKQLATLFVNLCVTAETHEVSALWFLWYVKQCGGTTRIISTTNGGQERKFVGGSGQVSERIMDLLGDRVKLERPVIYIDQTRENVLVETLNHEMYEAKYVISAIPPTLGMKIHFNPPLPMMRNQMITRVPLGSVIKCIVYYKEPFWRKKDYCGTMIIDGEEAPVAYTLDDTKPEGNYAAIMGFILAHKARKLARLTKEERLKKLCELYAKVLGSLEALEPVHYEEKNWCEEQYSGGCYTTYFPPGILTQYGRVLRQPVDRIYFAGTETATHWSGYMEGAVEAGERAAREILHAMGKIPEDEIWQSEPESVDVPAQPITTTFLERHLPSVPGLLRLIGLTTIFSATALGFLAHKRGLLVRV
How it was run: (§1)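 Recombinant human MAO-A or MAO-B (7.5 µg/mL) with kynuramine substrate in 100 mM potassium phosphate pH 7.4 (KCl-isotonic), <4% DMSO, 30 min at 37 °C. Stopped with 2 N NaOH. 4-Hydroxyquinoline was measured fluorometrically (ex 310/em 400 nm) against a calibration curve. Single-point inhibition at 10 µM. IC50 from six-concentration sigmoidal curves, triplicate. SI = IC50(MAO-A)/IC50(MAO-B).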

[3] = biological target: Amyloid-beta precursor protein (Homo sapiens) (UniProt P05067); assay: Inhibition of self-induced aggregation of amyloid beta (1-42) (unknown origin) at 25 uM after 24 hrs by thioflavin T fluorescence-based fluorimetric method relative to control
How it was run: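 Aβ1-42 was pretreated in HFIP, dried and stocked in DMSO. Aβ1-42 (25 µM final) was incubated with compound (25 µM final) in 50 mM phosphate buffer pH 7.4 at 37 °C for 24 h. 5 µM ThT in 50 mM glycine-NaOH pH 8.5 was then added. Fluorescence was read at ex 446/em 490 nm. Inhibition = (1−IFi/IFc)×100 after background subtraction, in triplicate.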

[4] = Inhibition of rat serum BuChE at 50 uM using butyrylthiocholine iodide as substrate incubated for 15 mins by Ellman's method relative to control; conditions: 0.25 h
How it was run: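 Ellman method with 25% rat serum as BuChE source, butyrylthiocholine iodide 1 mmol/L, phosphate buffer pH 7.4, absorbance at 405 nm. Compounds tested at 50 µM. […] Triplicate wells.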

[5] = biological target: T2, Amine oxidase [flavin-containing] A (Homo sapiens, UniProt P21397); assay: Inhibition of recombinant human MAO-A expressed in baculovirus infected High 5 insect cells at 10 uM using kynuramine as substrate incubated for 30 mins by spectrofluorometric method relative to control; conditions: 0.5 h; how it was run: as §1
T2 sequence (P21397 whole entry): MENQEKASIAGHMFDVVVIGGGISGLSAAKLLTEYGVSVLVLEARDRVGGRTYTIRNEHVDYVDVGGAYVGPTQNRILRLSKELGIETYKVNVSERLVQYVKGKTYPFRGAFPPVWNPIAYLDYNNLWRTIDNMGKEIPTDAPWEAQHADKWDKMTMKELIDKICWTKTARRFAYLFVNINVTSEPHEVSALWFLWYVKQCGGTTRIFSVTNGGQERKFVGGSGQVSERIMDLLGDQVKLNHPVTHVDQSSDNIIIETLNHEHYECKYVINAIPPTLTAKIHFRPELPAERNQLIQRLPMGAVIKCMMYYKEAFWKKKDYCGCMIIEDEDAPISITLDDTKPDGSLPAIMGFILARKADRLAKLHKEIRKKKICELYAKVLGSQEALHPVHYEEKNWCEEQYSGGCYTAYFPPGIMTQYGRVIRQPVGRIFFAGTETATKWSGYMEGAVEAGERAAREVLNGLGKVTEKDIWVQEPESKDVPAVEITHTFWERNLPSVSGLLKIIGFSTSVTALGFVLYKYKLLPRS

Acetylcholinesterase = Acetylcholinesterase (Electrophorus electricus, UniProt O42275); assay: Inhibition of electric eel AChE using acetylthiocholine iodide as substrate incubated for 15 mins by Ellman's method
How it was run: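 Ellman spectrophotometric assay: electric eel AChE 0.05 U/mL final, acetylthiocholine iodide 1 mmol/L, phosphate buffer pH 8.0, range of compound concentrations.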

[6] = Antioxidant activity assessed as trolox equivalents of AAPH radical scavenging activity at 5 uM preincubated for 15 mins followed by AAPH addition measured every 60 sec for 90 mins by ORAC-FL assay; assay type: functional
How it was run: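 Peroxyl radicals generated by AAPH (12 mM final) at 37 °C in phosphate buffer pH 7.4 with fluorescein (150 nM final). Sample and fluorescein were preincubated 15 min before AAPH addition. Fluorescence (ex 485/em 535 nm) was read every 60 s for 90 min.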

[7] = biological target: T1, Amine oxidase [flavin-containing] B; assay: Inhibition of recombinant human MAO-B expressed in baculovirus infected High 5 insect cells using kynuramine as substrate incubated for 30 mins by spectrofluorometric method; assay type: cell-based
Homo sapiens = species: Homo sapiens; assay: Selectivity index, ratio of IC50 for recombinant human MAO-A expressed in baculovirus infected High 5 insect cells to IC50 for recombinant human MAO-B expressed in baculovirus infected High 5 insect cells
How it was run: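 Recombinant human MAO-A or MAO-B (7.5 µg/mL) with kynuramine substrate in 100 mM potassium phosphate pH 7.4 (KCl-isotonic), <4% DMSO, 30 min at 37 °C. Stopped with 2 N NaOH. Single-point inhibition at 10 µM. IC50 from six-concentration sigmoidal curves, triplicate. SI = IC50(MAO-A)/IC50(MAO-B).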

[8] = biological target: T2, Amine oxidase [flavin-containing] A; assay: Inhibition of recombinant human MAO-A expressed in baculovirus infected High 5 insect cells using kynuramine as substrate incubated for 30 mins by spectrofluorometric method
[9] = Inhibition of rat serum BuChE using butyrylthiocholine iodide as substrate incubated for 15 mins by Ellman's method
How it was run: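 Rat serum BuChE (25% serum) by Ellman method, butyrylthiocholine iodide 1 mmol/L, phosphate buffer pH 7.4, read at 405 nm. Compound concentrations varied, each in triplicate.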

Acetylcholinesterase, sequence (O42275 whole entry): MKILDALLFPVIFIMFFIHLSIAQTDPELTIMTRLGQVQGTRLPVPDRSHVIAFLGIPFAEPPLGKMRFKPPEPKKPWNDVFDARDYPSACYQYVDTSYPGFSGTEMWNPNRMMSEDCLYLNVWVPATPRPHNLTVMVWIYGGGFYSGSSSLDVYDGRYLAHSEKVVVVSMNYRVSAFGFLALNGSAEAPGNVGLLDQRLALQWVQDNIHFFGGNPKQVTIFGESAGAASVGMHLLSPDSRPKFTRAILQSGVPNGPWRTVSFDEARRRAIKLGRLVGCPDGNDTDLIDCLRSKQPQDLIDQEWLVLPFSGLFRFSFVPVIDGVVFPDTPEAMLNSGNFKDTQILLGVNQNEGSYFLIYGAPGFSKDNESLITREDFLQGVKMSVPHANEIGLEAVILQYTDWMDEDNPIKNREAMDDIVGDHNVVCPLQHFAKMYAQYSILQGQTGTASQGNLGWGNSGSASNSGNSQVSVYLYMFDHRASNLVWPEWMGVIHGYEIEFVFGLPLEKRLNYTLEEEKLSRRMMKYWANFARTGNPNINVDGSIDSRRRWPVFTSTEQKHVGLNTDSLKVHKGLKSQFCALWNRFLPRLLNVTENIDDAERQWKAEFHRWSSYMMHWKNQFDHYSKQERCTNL
Amyloid-beta precursor protein (Homo sapiens), sequence (P05067 whole entry): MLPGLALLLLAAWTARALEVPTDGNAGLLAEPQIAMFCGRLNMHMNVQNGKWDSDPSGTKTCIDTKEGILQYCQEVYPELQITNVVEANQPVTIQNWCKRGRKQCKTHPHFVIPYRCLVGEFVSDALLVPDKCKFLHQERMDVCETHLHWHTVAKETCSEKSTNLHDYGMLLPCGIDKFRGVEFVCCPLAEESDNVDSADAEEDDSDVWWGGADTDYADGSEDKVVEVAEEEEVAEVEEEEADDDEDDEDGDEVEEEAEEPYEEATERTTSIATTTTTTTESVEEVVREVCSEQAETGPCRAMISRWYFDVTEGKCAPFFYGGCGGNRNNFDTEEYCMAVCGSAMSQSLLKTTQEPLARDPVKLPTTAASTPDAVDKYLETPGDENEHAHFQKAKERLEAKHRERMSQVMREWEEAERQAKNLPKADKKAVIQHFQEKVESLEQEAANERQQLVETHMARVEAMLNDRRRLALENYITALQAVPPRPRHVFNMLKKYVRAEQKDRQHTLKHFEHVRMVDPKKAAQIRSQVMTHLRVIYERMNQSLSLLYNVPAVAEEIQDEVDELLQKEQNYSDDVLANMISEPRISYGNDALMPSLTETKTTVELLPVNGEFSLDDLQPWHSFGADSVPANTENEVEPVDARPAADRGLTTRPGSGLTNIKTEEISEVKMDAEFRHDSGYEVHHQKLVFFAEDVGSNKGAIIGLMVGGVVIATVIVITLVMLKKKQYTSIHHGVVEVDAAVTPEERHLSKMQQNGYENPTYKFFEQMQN

CN(C)c1ccc(/C=C/C(=O)c2ccc(OC(=O)N3CCCCC3)cc2OC(=O)N2CCCCC2)cc1
inhibition [1]: 23.8% | inhibition at 10 µM [2]: 30.1% | inhibition [3]: 38% | inhibition (INH) [4]: < 10% | inhibition at 10 µM [5]: 17% | IC50 (Acetylcholinesterase): 32.4 µM | Activity [6]: 2.41 µMequiv/µM

O=C(/C=C/c1ccc(N2CCCC2)cc1)c1ccc(OC(=O)N2CCCC2)cc1O
inhibition [1]: 48.9% | inhibition [3]: 44.4% | inhibition (INH) [4]: < 10% | IC50 [7]: 0.71 µM | inhibition at 10 µM [5]: 15.2% | IC50 (Acetylcholinesterase): 14.1 µM | Activity [6]: 0.35 µMequiv/µM

CN1CCN(C(=O)Oc2ccc(C(=O)/C=C/c3ccc(N(C)C)cc3)c(O)c2)CC1
inhibition [1]: 75.5% | inhibition at 10 µM [2]: 25.1% | inhibition [3]: 87.9% | inhibition (INH) [4]: < 10% | inhibition at 10 µM [5]: 49.5% | IC50 (Acetylcholinesterase): 11.9 µM | Activity [6]: 2.08 µMequiv/µM

CN(C)c1ccc(/C=C/C(=O)c2ccc(OC(=O)N3CCOCC3)cc2O)cc1
inhibition [1]: 79.7% | inhibition at 10 µM [2]: 42.3% | inhibition [3]: 83.6% | inhibition (INH) [4]: < 10% | inhibition at 10 µM [5]: 34.6% | IC50 (Acetylcholinesterase): 8.01 µM | Activity [6]: 2.04 µMequiv/µM

CCN(CC)C(=O)Oc1ccc(C(=O)/C=C/c2ccc(N(C)C)cc2)c(O)c1
inhibition [1]: 49% | inhibition [3]: 76.7% | inhibition (INH) [4]: < 10% | IC50 [7]: 3.5 µM | inhibition at 10 µM [5]: 24.4% | IC50 (Acetylcholinesterase): 17.2 µM | Activity [6]: 2.2 µMequiv/µM

CN(C)c1ccc(/C=C/C(=O)c2ccc(OC(=O)N3CCCC3)cc2OC(=O)N2CCCC2)cc1
inhibition [1]: 26.3% | inhibition at 10 µM [2]: 34.6% | inhibition [3]: 48% | inhibition (INH) [4]: < 10% | inhibition at 10 µM [5]: 25.2% | IC50 (Acetylcholinesterase): 30 µM | Activity [6]: 2.45 µMequiv/µM

CN(C)C(=O)Oc1ccc(C(=O)/C=C/c2ccc(N(C)C)cc2)c(OC(=O)N(C)C)c1
inhibition [1]: 56.2% | inhibition at 10 µM [2]: 5.1% | inhibition [3]: 34.7% | inhibition (INH) [4]: < 10% | inhibition at 10 µM [5]: 34.6% | IC50 (Acetylcholinesterase): > 100 µM | Activity [6]: 2.16 µMequiv/µM

CN(C)c1ccc(/C=C/C(=O)c2ccc(O)cc2O)cc1
Ratio IC50 (Homo sapiens): 13.4 | inhibition [1]: 60.1% | inhibition [3]: 77.7% | inhibition (INH) [4]: < 10% | IC50 [8]: 4.06 µM | IC50 [7]: 0.31 µM | IC50 (Acetylcholinesterase): 78.2 µM | Activity [6]: 2 µMequiv/µM

CCN(C)C(=O)Oc1cccc([C@H](C)N(C)C)c1 [RIVASTIGMINE]
IC50 [9]: 2.86 µM

CN(C)c1ccc(/C=C/C(=O)c2ccc(OC(=O)N3CCN(Cc4ccccc4)CC3)cc2O)cc1
inhibition [1]: 94.2% | inhibition at 10 µM [2]: 41.6% | inhibition [3]: 89.4% | inhibition (INH) [4]: < 10% | inhibition at 10 µM [5]: 42.1% | IC50 (Acetylcholinesterase): 21.4 µM | Activity [6]: 3.51 µMequiv/µM

CN(C)C(=O)Oc1ccc(C(=O)/C=C/c2ccc(N(C)C)cc2)c(O)c1
Ratio IC50 (Homo sapiens): 4.11 | inhibition [1]: 77.9% | inhibition [3]: 90.8% | inhibition (INH) [4]: < 10% | IC50 [8]: 10.2 µM | IC50 [7]: 2.48 µM | IC50 (Acetylcholinesterase): 32.6 µM | Activity [6]: 2.62 µMequiv/µM

O=C(/C=C/c1ccc(N2CCCCC2)cc1)c1ccc(OC(=O)N2CCCC2)cc1O
inhibition [1]: 59.8% | inhibition [3]: 57.2% | inhibition (INH) [4]: < 10% | IC50 [7]: 0.78 µM | inhibition at 10 µM [5]: 19.6% | IC50 (Acetylcholinesterase): 10.6 µM | Activity [6]: 1.2 µMequiv/µM

COc1cc(/C=C/C(=O)CC(=O)/C=C/c2ccc(O)c(OC)c2)ccc1O
inhibition [1]: 67.2%

CCN(C)C(=O)Oc1ccc(C(=O)/C=C/c2ccc(N(C)C)cc2)c(O)c1
Ratio IC50 (Homo sapiens): > 4.76 | inhibition [1]: 88% | inhibition [3]: 98% | inhibition (INH) [4]: < 10% | IC50 [7]: 2.1 µM | inhibition at 10 µM [5]: 25.9% | IC50 (Acetylcholinesterase): 14.3 µM | Activity [6]: 3.14 µMequiv/µM

O=C(/C=C/c1ccc(N2CCOCC2)cc1)c1ccc(OC(=O)N2CCCC2)cc1O
Ratio IC50 (Homo sapiens): > 14.1 | inhibition [1]: 48.9% | inhibition [3]: 44.4% | inhibition (INH) [4]: < 10% | IC50 [7]: 0.71 µM | inhibition at 10 µM [5]: 15.2% | IC50 (Acetylcholinesterase): 63.5 µM | Activity [6]: 0.51 µMequiv/µM

CN(C)c1ccc(/C=C/C(=O)c2ccc(OC(=O)N3CCCCC3)cc2O)cc1
inhibition [1]: 73.9% | inhibition at 10 µM [2]: 31.1% | inhibition [3]: 70.2% | inhibition (INH) [4]: < 10% | inhibition at 10 µM [5]: 27.8% | IC50 (Acetylcholinesterase): 6.9 µM | Activity [6]: 2.51 µMequiv/µM

CN(C)c1ccc(/C=C/C(=O)c2ccc(OC(=O)N3CCOCC3)cc2OC(=O)N2CCOCC2)cc1
inhibition [1]: 41.4% | inhibition at 10 µM [2]: 40.2% | inhibition [3]: 33.3% | inhibition (INH) [4]: < 10% | inhibition at 10 µM [5]: 15% | IC50 (Acetylcholinesterase): 58 µM | Activity [6]: 1.85 µMequiv/µM

CCN(CC)c1ccc(/C=C/C(=O)c2ccc(OC(=O)N3CCCC3)cc2O)cc1
inhibition [1]: 67.1% | inhibition [3]: 67.8% | inhibition (INH) [4]: < 10% | IC50 [7]: 6.7 µM | inhibition at 10 µM [5]: 21% | IC50 (Acetylcholinesterase): 11.7 µM | Activity [6]: 1.02 µMequiv/µM

CCN1CCN(C(=O)Oc2ccc(C(=O)/C=C/c3ccc(N(C)C)cc3)c(O)c2)CC1
inhibition [1]: 89.2% | inhibition at 10 µM [2]: 30% | inhibition [3]: 83.2% | inhibition (INH) [4]: < 10% | inhibition at 10 µM [5]: 42.5% | IC50 (Acetylcholinesterase): 8.62 µM | Activity [6]: 2.54 µMequiv/µM
